Results reported in ChEMBL document CHEMBL3227977, “L-Chlorozotocin” (J Med Chem, 1979).

Tests used:
L1210 [1] = assay: Antineoplastic activity against mouse L1210 cells allografted in CDF1 mouse assessed as tumor growth inhibition at 24 mg/kg, ip administered on day 1 post-tumor cell implantation; type: functional; conditions: route intraperitoneal
[2] = Therapeutic index, ratio of ED50 for antineoplastic activity against mouse L1210 cells allografted in CDF1 mouse to LD10 for CDF1 mouse; conditions: read-out: TI
How it was run: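 The therapeutic index is the fraction of the single-dose LD10 that gave 50% 60-day survival: ED50 divided by LD10. ED50 came from log-dose probit-survival plots in L1210-bearing male CDF1 mice (10⁵ cells ip, single ip dose in saline on day 1). LD10 came from concurrent toxicity controls.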

L1210 [3] = assay: Antineoplastic activity against mouse L1210 cells allografted in CDF1 mouse assessed as median day of death at 24 mg/kg, ip administered on day 1 post-tumor cell implantation (reference value: 8 days); type: functional; conditions: route intraperitoneal
How it was run: (§1)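 Male CDF1 mice were inoculated ip with 10⁵ L1210 cells. Drug in physiological saline was given ip as a single dose on day 1 postimplant, at the maximum non-toxic dose relative to the concurrent LD10. There were 10 mice per test group and 30 in the control group, followed for 60 days. Median day of death counted dying mice only. Increase in life span excluded survivors.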

L1210 [4] = assay: Antineoplastic activity against mouse L1210 cells allografted in CDF1 mouse assessed as increase in host life span at 24 mg/kg, ip administered on day 1 post-tumor cell implantation; type: functional; conditions: route intraperitoneal; how it was run: as §1
L1210 [5] = assay: Antineoplastic activity against mouse L1210 cells allografted in CDF1 mouse assessed as dose causing 50% 60-day host survival at 24 mg/kg, ip administered on day 1 post-tumor cell implantation; type: functional; conditions: route intraperitoneal; how it was run: as §1
Mus musculus = assay: Toxicity in ip dosed CDF1 mouse; type: organism-based; conditions: in vivo
How it was run: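 Single-dose LD10 was found in concurrent toxicity controls using normal (non-tumor-bearing) mice, run alongside the L1210 survival experiment, with drug in physiological saline given ip.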

SMILES | LCK (L1210 [1]) | selectivity ratio [2] | Time (L1210 [3]) [days] | Activity (L1210 [4]) [%] | ED50 (L1210 [5]) [mg/kg] | LD10 (Mus musculus) [mg/kg]
O=NN(CCCl)C(=O)N[C@@H]1C(O)O[C@@H](CO)[C@H](O)[C@H]1O (some centres not stated) | >=6 | 0.64 | 15 | 87 | 21 | 33
O=NN(CCCl)C(=O)N[C@H]1C(O)O[C@H](CO)[C@@H](O)[C@@H]1O (some centres not stated) [CHLOROZOTOCIN] | >=6 | 0.7 | 13 | 62 | 21 | 30
